Screening data as filed in PubChem.
Scp1 inh – blocks human Scp-1 phosphatase activity | Q9GZU7 | Recombinant Scp1, phosphopeptide, malachite green phosphate absorbance | inhibition, % at 20 µM | actives 0.88% (n = 340,000) | AID 493091;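 active = inhibition above about 50% at 20 µM, limit read from the data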;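 note: plate controls were DMSO wells with enzyme for no effect and wells lacking enzyme for full effect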
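Test system – truncated SCP-1 phosphatase (76-261aa) · Reagent – Phosphorylated 17-residue peptide substrate · Incubation – 45 min room-temperature reaction, 5 min colour, 30 min stabiliser · Detection – colorimetric phosphate reagent with accelerator and stabiliser, absorbance at 630 nm · Measure – % inhibition at 20 µM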
LMPTP block – LMPTP (human) inhibition; inhibition, % at 20 µM; actives 0.22% (n = 360,000); recombinant LMPTP-A, OMFP fluorogenic substrate, fluorescence intensity; AID 651560;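 active = compounds that cut the enzyme signal by at least half of the control window in the single-dose screen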;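 note: plate controls were DMSO wells with enzyme plus substrate for no effect and substrate without enzyme for full effect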
Target sequence (P24666 whole entry, looked up): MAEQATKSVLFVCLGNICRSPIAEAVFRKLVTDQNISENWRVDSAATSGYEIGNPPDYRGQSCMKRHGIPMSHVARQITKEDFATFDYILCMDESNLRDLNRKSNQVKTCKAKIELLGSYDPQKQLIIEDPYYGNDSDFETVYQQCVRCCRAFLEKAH
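Test system – LMPTP-A enzyme · Amount – LMPTP-A at 0.625 nM final in the reaction · Buffer or medium – Bis-Tris pH 6.0, DTT, detergent · Reagent – OMFP 400 µM · Doses – single 20 µM dose · Schedule – reaction 50 min, room temperature, dark · Detection – fluorescence intensity of OMFP turnover product · Evaluation – percent inhibition versus substrate-only and uninhibited controls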
NadD block – blocks S. aureus nicotinate mononucleotide adenylyltransferase; inhibition, % at 20 µM; AID 602399; purified NadD enzyme, colorimetric absorbance read-out; actives 0.78% (n = 360,000); in the data active = inhibition above about 26%
SUMO1-SIM PPI – alters human SUMO1 binding to SIM partners; AID 602429; actives 0.33% (n = 360,000); inhibition, % at 20 µM; SUMO1 binding to a labelled peptide, TR-FRET, 1 h; P63165; in the data active = inhibition above about 37%
STEP block – inhibitors of human striatal-enriched phosphatase STEP; recombinant STEP, OMFP fluorogenic substrate, fluorescence; inhibition, % at 20 µM; actives 0.25% (n = 360,000);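 active = inhibition at 20 µM, scaled per plate between control wells, above about 37%, limit read from the data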;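 note: 0% = DMSO with enzyme and substrate and 100% = substrate only without enzyme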
Target sequence (P54829 whole entry, looked up): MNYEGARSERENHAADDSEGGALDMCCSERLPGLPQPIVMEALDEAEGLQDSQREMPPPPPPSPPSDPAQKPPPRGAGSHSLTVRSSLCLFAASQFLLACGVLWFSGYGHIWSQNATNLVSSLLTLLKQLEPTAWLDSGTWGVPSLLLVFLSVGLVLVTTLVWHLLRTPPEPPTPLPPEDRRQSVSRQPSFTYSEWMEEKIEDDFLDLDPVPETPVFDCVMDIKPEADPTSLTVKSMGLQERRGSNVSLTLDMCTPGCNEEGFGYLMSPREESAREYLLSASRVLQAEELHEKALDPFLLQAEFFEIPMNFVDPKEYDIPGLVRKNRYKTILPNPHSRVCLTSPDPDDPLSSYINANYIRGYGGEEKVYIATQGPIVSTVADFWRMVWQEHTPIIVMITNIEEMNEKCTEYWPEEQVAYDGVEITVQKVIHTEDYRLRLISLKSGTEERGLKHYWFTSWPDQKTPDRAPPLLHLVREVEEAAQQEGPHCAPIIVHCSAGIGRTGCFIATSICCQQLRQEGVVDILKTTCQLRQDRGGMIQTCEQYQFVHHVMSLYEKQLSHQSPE
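material = STEP tyrosine phosphatase | reagent = fluorogenic phosphatase substrate OMFP at 25 µM final | doses = single compound dose of 20 µM, 1% DMSO final | schedule = 20 min reaction, room temperature, in the dark | measured by = fluorescence, 480/540 nm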
DNMT1 block – DNMT1 (human) enzyme inhibition; actives 0.83% (n = 360,000); inhibition (reported as % activation of signal), % at 10 µM; DNMT1 molecular beacon, Hinp1I cleavage, fluorescence; AID 588458; in the data active = inhibition above about 50%
DNMT1 interf DR – counter-screen for DNMT1 inhibitors: spectral interference, dose response | shares compounds with DNMT1 block | molecular beacon fluorescence | IC50, µM | 200 tested, under 10 active | AID 602382; call rule not given here
DNMT1 confirm – confirmation of human DNMT1 inhibitors | shares compounds with DNMT1 block | DNMT1 molecular beacon HinP1I cleavage, fluorescence | inhibition, % at 10 µM | actives 8% (n = 2,300) | AID 602385;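 active = average inhibition of at least 30% in the single-concentration confirmation test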
Beacon interf – counter-screen for DNMT1 inhibitors: spectral interference | actives 1% (n = 2,300) | activation (fluorescence interference), % at 10 µM | DNMT1 molecular beacon spectral interference counterscreen, fluorescence 485/520 | AID 602387 | shares compounds with DNMT1 block;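 active = activation of at least 30% at 10 µM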;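 note: DNMT1 catalytic domain with a HinP1I cleavage step and a FAM/dabcyl DNA beacon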
An asterisk follows results filed as active; nt = no result given. Sampled rows, rich in hits. Any-hit rate of the full collection: about 2.4%.

SMILES	Scp1 inh	LMPTP block	NadD block	SUMO1-SIM PPI	STEP block	DNMT1 block	DNMT1 confirm	Beacon interf	others
CC(=O)N1N=C(c2ccccc2)CC1c1cccs1 (stereo unspecified)	-12.3	-1.0	1.6	-3.6	0.9	3.0	nt	nt
CCc1ccccc1Oc1nc(NCCOC)nc2cc(-c3ccccc3)sc12	nt	2.4	2.9	-1.7	-0.1	-21.4	nt	nt
C#CCOCCOCCOCCNc1nc(N2CCN(C(=O)CCCCCCCCCCNC(=O)Cn3cc(C[C@@H](C)O)nn3)CC2)nc(N2CCN(C(=O)CCCCCCCCCCNC(=O)Cn3cc(C[C@@H](C)O)nn3)CC2)n1	10.6	0.4	5.7	9.8	1.0	-37.1	nt	nt
CN(C)c1cc(N/N=C\c2ccccc2)nc(N(C)C)n1	-3.0	6.9	-9.9	20.1	1.9	4.9	nt	nt
CCCn1c(SCc2nc3sc(C)c(C)c3c(=O)[nH]2)nc2ccccc2c1=O	-7.3	-0.2	3.2	1.1	4.2	53.9*	-0.3	-4.0
CCN(CC)c1ccc2cc(-c3nnc(-c4ccccc4)o3)c(=O)oc2c1	-14.5	-1.5	17.2	-14.8	-109.3	101.6*	88.2*	134.1*
COc1ccc(C(=O)Nc2c(-c3cccs3)c(=O)c3ccccc3n2C)cc1	-11.4	-1.1	-6.0	5.6	-1.8	-1.6	nt	nt
NC(=O)CC(NC(=O)Cc1ccc(Br)cc1)c1ccc(NCCc2ccc(F)cc2)c([N+](=O)[O-])c1 (stereo unspecified)	0.6	1.6	-4.4	-9.8	2.4	53.1*	1.7	0.0
Cc1cccc(NC(=S)NC2CC3CCCC(C2)N3Cc2cccs2)c1 (stereo unspecified)	0.5	-2.5	-4.5	1.6	5.0	84.4*	2.9	1.1
COC(=O)C1CCN(C(=O)CSc2nc3nc(C)cc(C)n3n2)CC1	-1.2	-0.4	-2.4	-5.6	-1.4	63.3*	0.8	1.9
N#Cc1nc(-c2ccc(OCc3ccc(Cl)cc3)cc2)oc1N1CCC(C(N)=O)CC1	-0.4	3.3	-3.9	71.4*	8.2	67.1*	-0.5	1.8
COc1ccc(CN2C[C@]3(CO)O[C@@H](CO)C[C@@H]3S2(=O)=O)cc1	3.9	-1.1	-0.5	2.5	4.7	2.5	nt	nt
Cc1ccc(/C=C2/SC(=S)N(CC(=O)Nc3ncc(Cc4ccc(C)cc4)s3)C2=O)cc1	-4.3	-1.3	25.0	-1.1	-3.1	12.3	nt	nt
COc1ccccc1CCNC(C)CCc1ccc(O)cc1 (stereo unspecified)	-5.1	-0.7	-3.2	-0.1	-3.9	67.6*	10.7	2.9
COCCSc1ccccc1C(=O)N1CCCC(C)C1 (stereo unspecified)	-10.6	0.3	2.7	5.6	-0.3	84.7*	-0.1	3.1
NC(=O)CSc1nc2scc(-c3ccco3)c2c(=O)n1-c1ccccc1	-2.3	47.2	10.2	13.5	4.1	50.2*	2.6	1.4
O=c1c2sc3nc(N4CCOCC4)c4c(c3c2ncn1-c1ccccc1)CCCC4	3.8	3.9	-0.5	3.3	1.3	-10.0	nt	nt
CC(C)Oc1ccc(S(=O)(=O)N2CCOCC2)cc1NC(=O)Cc1c(F)cccc1Cl	-3.8	0.8	-6.7	1.1	1.2	89.5*	0.8	1.9
C=CCNC(=O)COC(=O)CCC(=O)c1cccs1	-0.7	-1.0	-1.6	0.8	-2.9	63.9*	3.1	1.7
Nc1c(C(=O)C2CC2)sc2nc(-c3cccs3)cc(C(F)(F)F)c12	-7.2	-3.2	0.6	-6.3	-47.6	67.6*	12.1	34.5*
CC(C)NC(=O)N(C)C[C@H]1Oc2ccc(NS(=O)(=O)c3cccs3)cc2C(=O)N([C@H](C)CO)C[C@@H]1C	6.2	0.9	4.9	3.3	-0.7	7.2	nt	nt
CCOC(=O)[C@@H]1[C@H]2COc3cc(OC)ccc3[C@@H]2N2C(=O)N(c3ccccc3)C(=O)[C@@]12C	-5.8	-0.8	-3.5	3.6	0.9	-0.9	nt	nt
O=C(COC(=O)/C=C/C(=O)OCC(=O)NC12CC3CC(CC(C3)C1)C2)NC12CC3CC(CC(C3)C1)C2	-14.0	0.9	5.9	4.0	-0.2	-8.8	nt	nt
CN(C)CCc1cc2c(c3c1ccc1ccccc13)OCO2	-3.7	-0.6	-11.1	-14.7	4.1	59.8*	36.9*	5.8	DNMT1 interf DR=>99
CCc1ccc(-n2nnnc2SCC(=O)Nc2ccc(NC(C)=O)cc2)cc1	-2.0	0.1	-3.5	-0.4	-1.4	-2.1	nt	nt
SMILES	Scp1 inh	LMPTP block	NadD block	SUMO1-SIM PPI	STEP block	DNMT1 block	DNMT1 confirm	Beacon interf	others
O=C1S/C(=C\c2ccc(O)c([N+](=O)[O-])c2)C(=O)N1Cc1cccc([N+](=O)[O-])c1	0.7	2.3	27.9	7.4	7.1	-2.6	nt	nt
CSc1ncc(S(=O)(=O)c2ccccc2)c(=O)[nH]1	2.7	-0.1	3.8	-1.5	-1.4	1.6	nt	nt
Cc1ccc2nc(Cl)c(/C=N/Nc3nc(C)cc(C)n3)c(=O)n2c1	-10.3	-0.7	-5.1	9.9	-0.8	4.5	nt	nt
CCOC(=O)c1c(NC(=O)N/N=C/c2ccccc2OCC)sc(C(C)=O)c1C	-3.4	1.9	5.8	1.1	1.1	55.7*	3.8	1.5
Cc1cccc(N(CC(=O)NC2CCCC2)C(=O)c2nsc(Cl)c2Cl)c1C	-2.7	2.3	-7.5	0.8	2.0	31.4	nt	nt
NC(=O)CC(NC(=O)Cc1ccc(Br)cc1)c1ccc(N2CCCCCCC2)c([N+](=O)[O-])c1 (stereo unspecified)	-3.0	-0.8	-10.5	0.4	1.9	65.0*	-1.1	1.9
CCc1nn(CC(=O)NCCCc2ccccc2)c(=O)c2cc3c(OC)cccc3n12	-11.0	12.5	9.0	-2.6	-0.3	48.9	nt	nt
COc1ccc(CC(=O)Nc2ccc(-c3noc(-c4ccc(Cl)cc4)n3)cc2)cc1	9.8	21.5	8.5	14.7	5.7	50.7*	3.8	-5.1
C=CC[C@@H](CC(=O)N[C@@H](CO)Cc1ccccc1)C(=O)NC[C@@H](OC(=O)[C@@H](CC=C)CC(=O)OC(C)(C)C)c1ccccc1	6.4	0.9	1.1	4.2	-2.0	56.8*	6.8	4.7
CCOc1ccc(OCCC(=O)N(CC)CC(=O)Nc2ccccc2OC)cc1	-4.9	0.5	-3.5	-1.8	0.8	3.0	nt	nt
Cc1c(N)c(C(C)(C)C)cc(C(C)(C)C)c1[N+](=O)[O-]	-5.1	2.2	-9.7	2.6	-2.8	9.8	nt	nt
COc1cccc2cc(-c3cc(=O)oc4cc(C)c(OCC(C)=O)cc34)oc12	1.1	-0.4	-10.1	1.3	-1.7	63.1*	0.5	-2.1
O=C(NC1CCCCC1)C(c1ccc(F)cc1)N(CCc1ccccc1)C(=O)CN1C(=O)c2ccccc2S1(=O)=O (stereo unspecified)	-5.7	0.7	9.1	-1.7	-1.4	58.7*	5.2	1.9
COc1cc([N+](=O)[O-])ccc1NC(=O)CCS(=O)(=O)c1ccc2c(c1)n(C)c(=O)c(=O)n2C	15.7	-0.3	-2.1	-12.5	1.7	-0.2	nt	nt
Nn1c(SCC(=O)Nc2ccc(F)cc2F)nnc1C1CCCCC1	-8.0	0.5	0.5	4.7	-3.1	0.7	nt	nt
